Screening results as filed in PubChem BioAssay.
KCNK3 block – human KCNK3 channel inhibition, primary screen; B-score at 10 µM; AID 602410; actives 0.84% (n = 340,000); O14649; CHO-KCNK3 thallium flux, FluxOR fluorescence; hits give low values;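 active = B-score under library mean minus 4 SD, starting fluorescence ratio at most library mean plus 5 SD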;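 note: more negative B-score means stronger inhibition of thallium flux through KCNK3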
KCNQ1 inh – inhibitors of human KCNQ1 potassium channel; P51787; CHO-K1 KCNQ1, FluxOR thallium flux fluorescence; hits give high values; B-score at 10 µM; actives 1.3% (n = 310,000); AID 2642;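 active = compounds whose thallium flux B-score, printed positive for inhibition, exceeds three library SD while starting fluorescence stays within three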;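 note: channel opened by potassium depolarization with thallium stimulus after 20 min compound exposure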
Kir21 inh – blocks the mouse Kir2.1 inward-rectifier potassium channel. B-score at 10 µM. AID 1672. HEK293-Kir2.1, FluxOR thallium flux fluorescence; hits give low values. P35561. actives 0.85% (n = 310,000);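 active = fluorescence ratio B-score at or below minus 3 SD of library scores, with starting-brightness B-score within 2 SD, cut at about -4.2 in these data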;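 note: channel flux triggered by added potassium and thallium sulfate stimulus; B-score of peak minus minimum fluorescence over baseline after thallium stimulus; more negative B-score means stronger Kir2.1 block with less thallium influx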
hERG rescue – shields human hERG channel from block by proarrhythmic agents; Q12809; CHO-hERG, FluxOR thallium flux, dofetilide IC70 present; activation (rescue from dofetilide block), less the hit threshold, % at 10 µM; actives 0.51% (n = 310,000); AID 1511;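 active = activation above the mean of controls blocked by dofetilide plus 5 SD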;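 note: thallium influx through hERG after potassium depolarization seen as dye fluorescence rise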
KCNQ1 pot – potentiators or activators of human KCNQ1 potassium channel. P51787. CHO-K1 KCNQ1, thallium flux FluxOR fluorescence; hits give high values. B-score at 10 µM. actives 0.35% (n = 310,000);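 active = fluorescence ratio B-score, a plate-corrected score, at least three library SD, with initial intensity B-score within 5 SD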
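System: Stable KCNQ1 CHO-K1 line | Incubation: 90 min dye loading and 20 min compound exposure, both at room temperature | Measure: Ratio B score | Medium: Assay buffer for compound exposure, DMSO matched across wells | Compound dosing: Single-concentration screen | Probe or stimulus: K+/Tl+ depolarizing stimulus | Measured by: Kinetic FluxOR fluorescence, 10 s baseline plus 110 s post-stimulus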
KCNK9 inh – blocks the human KCNK9 two-pore domain potassium channel; Q9NPC2; HEK293 KCNK9, FluxOR thallium flux fluorescence; hits give low values; B-score at 10 µM; actives 1.2% (n = 310,000); AID 488922;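 active = ratio B-score over 3 SD below the library mean, with starting fluorescence within 5 SD of its mean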;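 note: negative B-score means less thallium flux so channel inhibition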
KCNQ1 block val – reconfirmed blocker of the human KCNQ1 potassium channel. shares compounds with KCNQ1 inh. KCNQ1 cell line, FluxOR thallium flux fluorescence. inhibition, % at 10 µM. actives 93% (n = 1,600). AID 588353;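 active = primary screen active, with duplicate mean exceeding buffer control mean plus 3 SD of buffer wells, cut at about 28% in these data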
CHO KCNQ1 ctr – KCNQ1 inhibitor counter-screen hit in parental CHO cells. AID 588366. parental CHO-K1, FluxOR thallium flux fluorescence ratio; hits give low values; zero means no signal rise above baseline. shares compounds with KCNQ1 inh. actives 21% (n = 1,600). fluorescence ratio (Tl flux) at 10 µM;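 active = mean of duplicate thallium-flux fluorescence ratios in parental host cells more than 5 SD below the buffer control mean, cut at about 0.38 in these data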;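 note: ratio is peak minus minimum fluorescence divided by baseline fluorescence; actives read low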
KCNQ1 APC inh – confirmation of human KCNQ1 potassium channel inhibitors by electrophysiology. shares compounds with KCNQ1 inh. KCNQ1-CHO cells, automated patch clamp current. calls only at 10 µM. actives 20% (n = 490). AID 624120;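 active = KCNQ1 current drop exceeding 3 SD of negative control wells, seen in both duplicate runs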;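 note: steady state current during a 2 s step from -80 to +40 mV; negative values mean current inhibition and positive values mean potentiation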
KCNQ2 inh – selectivity of KCNQ1 inhibitors: inhibition of rat KCNQ2 channel; inhibition, % at 10 µM; shares compounds with KCNQ1 inh; KCNQ2 cells, FluxOR thallium flux fluorescence; AID 651746; actives 71% (n = 1,600);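 active = mean percent inhibition of the KCNQ2 thallium signal more than 5 SD above the buffer-only control wells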;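 note: KCNQ2 expressed in CHO cells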
KCNQ1 KCNE1 spec – human KCNQ1/KCNE1 inhibition in KCNQ1 specificity screen. shares compounds with KCNQ1 inh. KCNQ1/KCNE1 cells, FluxOR thallium flux fluorescence. inhibition, % at 10 µM. actives 77% (n = 1,600);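 active = mean percent inhibition of duplicate wells above the buffer-only control mean plus 3 SD of those controls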
Target sequence (P51787 whole entry, looked up): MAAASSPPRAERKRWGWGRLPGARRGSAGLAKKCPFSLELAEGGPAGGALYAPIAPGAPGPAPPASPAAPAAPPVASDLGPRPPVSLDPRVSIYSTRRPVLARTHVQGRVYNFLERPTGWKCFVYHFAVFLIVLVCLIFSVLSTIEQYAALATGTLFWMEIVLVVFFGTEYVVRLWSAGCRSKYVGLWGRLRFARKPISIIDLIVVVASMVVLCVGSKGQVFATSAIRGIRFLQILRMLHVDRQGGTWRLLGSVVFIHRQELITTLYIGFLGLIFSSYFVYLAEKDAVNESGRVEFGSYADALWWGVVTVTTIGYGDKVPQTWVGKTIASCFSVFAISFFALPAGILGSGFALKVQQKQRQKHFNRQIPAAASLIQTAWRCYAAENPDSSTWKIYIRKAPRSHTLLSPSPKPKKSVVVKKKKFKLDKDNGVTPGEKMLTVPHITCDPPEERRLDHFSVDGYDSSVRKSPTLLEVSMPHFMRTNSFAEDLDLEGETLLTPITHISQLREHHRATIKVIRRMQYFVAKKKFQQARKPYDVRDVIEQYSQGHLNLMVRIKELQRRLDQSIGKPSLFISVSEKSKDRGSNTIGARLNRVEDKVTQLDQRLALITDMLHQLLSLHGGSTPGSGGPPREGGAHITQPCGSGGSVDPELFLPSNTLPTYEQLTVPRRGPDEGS
Numbers stand for hits; 0 = inactive; - = no result shown; + = active, no number. A selection: hits, their analogues and other compounds. The true share with any hit is near 3.7%.

SMILES | KCNK3 block | KCNQ1 inh | Kir21 inh | hERG rescue | KCNQ1 pot | KCNK9 inh | KCNQ1 block val | CHO KCNQ1 ctr | KCNQ2 inh | KCNQ1 KCNE1 spec | others
Cc1cc(C)cc(NC(=O)CSc2nc3ccccc3nc2N2CCCCC2)c1 | 0 | 6 | 0 | 0 | 0 | 0 | 68 | 0 | 92% | 86%
CCSc1nc2sc3c(c2c(=O)[nH]1)CC(C)(CC)OC3 (stereo unspecified) | 0 | 0 | 0 | 0 | 0 | 0 | - | - | - | -
COc1ccc(CCNc2nc(C)nc3c2oc2ccccc23)cc1OC | 0 | 10 | 0 | 0 | 0 | 0 | 120 | 0 | 123% | 78% | KCNQ1 APC inh=0
CC[n+]1c(/C=C/Nc2ccccc2)oc2ccc(OC)cc21 | 0 | 0 | 0 | 0 | 0 | 0 | - | - | - | -
COC(=O)c1ccc(Cl)c(NC(=O)NC23CC4CC(CC(C4)C2)C3)c1 | 0 | 10 | 0 | 0 | 0 | 0 | 131 | 0 | 108% | 170%
Cc1nc(C(=O)NC(C)C)nn1-c1cc(Cl)cc(Cl)c1 | 0 | 0 | 0 | 0 | 0 | 0 | - | - | - | -
CCOc1ccc2ncc(C(=O)c3ccc(OC)cc3)c(N3CCN(CC)CC3)c2c1 | 0 | 0 | 0 | 0 | 0 | 0 | - | - | - | -
CSc1nc(Cl)c(Cc2ccc(OCC(C)C)cc2)c(N2CCOCC2)n1 | 0 | 8 | 0 | 0 | 0 | 0 | 110 | 0 | 103% | 136% | KCNQ1 APC inh=0
Cc1cccc(NC(=O)c2cc(-c3ccc(C)s3)nc3ccccc23)n1 | 0 | 6 | 0 | 0 | 0 | -7.2 | 92 | 0 | 98% | 149% | KCNQ1 APC inh=0
CC(=O)Nc1ccc(S(=O)(=O)NCCC(=O)OCC(=O)c2cccc(Br)c2)cc1 | 0 | - | - | - | - | - | - | - | - | -
CCC1Oc2ccc(C)cc2N(CC(=O)N2CCOCC2)C1=O (stereo unspecified) | 0 | 0 | 0 | 0 | 0 | 0 | - | - | - | -
Cc1ccc(OCC(=O)Nc2cccc(S(=O)(=O)N3CCCCCC3)c2)cc1C | 0 | 7 | 0 | 0 | 0 | 0 | 95.5 | 0 | 98.7% | 65.0% | KCNQ1 APC inh=0
c1ccc(Sc2ncnc3ccccc23)cc1 | 0 | 0 | 0 | 0 | 0 | 0 | - | - | - | -
CCc1ccccc1NC(=S)N=Nc1c(O)n(C)c2ccc(S(=O)(=O)N3CCOCC3)cc12 | 0 | 0 | 0 | 0 | 0 | 0 | - | - | - | -
CC(C)Cc1cc(C(=O)N2CCN(C(c3ccccc3)c3ccccc3)CC2)no1 | 0 | 7 | 0 | 0 | 0 | 0 | 136 | 0 | 109% | 176% | KCNQ1 APC inh=0
CC(=O)Nc1nc2n(n1)C(c1ccccc1)C=C(c1ccccc1)N2 (stereo unspecified) | 0 | 0 | 0 | 0 | 0 | 0 | - | - | - | -
CC(/C=N/n1c(-c2ccccc2)n[nH]c1=S)=C\c1ccco1 | 0 | 0 | 0 | 0 | 0 | 0 | - | - | - | -
COc1cc(CNCCSc2nnnn2C)cc(Br)c1OCc1ccccc1F | 0 | 0 | 0 | 0 | 0 | 0 | - | - | - | -
O=C(COc1ccccc1[N+](=O)[O-])Nc1ccccc1N1CCCCC1 | 0 | 0 | 0 | 0 | 0 | 0 | - | - | - | -
COC(=O)CC(c1ccc(OC)c(OC)c1)c1ccc(OC)c(OC)c1 | 0 | 0 | 0 | 0 | 0 | 0 | - | - | - | -
COc1ccc2oc(C(=O)N3CCN(C(c4ccccc4)c4ccccc4)CC3)c(C)c2c1 | 0 | 9 | 0 | 0 | 0 | 0 | 93 | 0 | 101% | 114% | KCNQ1 APC inh=+
COc1ccc(OCC(=O)Nc2nccs2)cc1 | 0 | 7 | 0 | 0 | 0 | 0 | 0 | 0 | 0 | 0
NCC12CC3CC(C1)CC(c1ccc(Br)cc1)(C3)C2 | 0 | 6 | -9.46 | 0 | 0 | 0 | 66.0 | 0 | 0 | 124.0%
COC(=O)c1sccc1NC(=O)c1cc(-c2cc(C)ccc2C)nc2ccccc12 | 0 | 0 | 0 | 0 | 0 | 0 | - | - | - | -
